The values that follow come from ChEMBL document CHEMBL1165902, “Synthesis and antiproliferative activity of oxazinocarbazole and N,N-bis(carbazolylmethyl)amine derivatives” (Eur J Med Chem, 2010).

For assay [1], the system named is CCRF-CEM. In words: Antiproliferative activity against human CEM cells after at 100 uM 72 hrs by WST1 assay. The class given is functional. In outline: (§1)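 Cells were exposed to compound for 72 h at 37 °C in RPMI 1640 with 10% FCS. Densities (cells/mL) were CEM 0.2×10^6, Jurkat 0.6×10^6, Raji 0.4×10^6, MCF-7 and Caco-2 0.2×10^6. WST-1 was then added for 4 h and absorbance read at 492 nm. Living cells are given as % of untreated-control OD (100 = no activity), with 0.1% DMSO vehicle controls and etoposide as positive control.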
A general note: Tetrazolium dyes change colour on reduction, which living cells bring about.

In assay [2] the test system is Jurkat. The experiment in a line: Antiproliferative activity against human Jurkat cells at 100 uM after 72 hrs by WST1 assay. The class given is functional. In outline:
as §1

For assay [3], the system named is Raji. In words: Antiproliferative activity against human Raji cells at 100 uM after 72 hrs by WST1 assay. The format is functional. In outline: as §1
In assay [4] the test system is MCF7. In words: Antiproliferative activity against human MCF7 cells at 100 uM after 72 hrs by WST1 assay. The format is functional. In outline:
as §1

Assay [5] relates to Caco-2. The experiment in a line: Antiproliferative activity against human Caco-2 cells at 100 uM after 72 hrs by WST1 assay. The format is functional. In outline: as §1
Assay [6] relates to CCRF-CEM. The experiment in a line: Antiproliferative activity against human CEM cells after 72 hrs by WST1 assay. The format is functional, cell-based. In outline: (§2)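 Seeding densities (cells/mL) were CEM 0.2×10^6, Jurkat 0.6×10^6, Raji 0.4×10^6, MCF-7 0.2×10^6 and Caco-2 0.2×10^6, in RPMI 1640 with 10% FCS, non-essential amino acids, pyruvate, glutamine and gentamicin. Cells were exposed to 12.5–100 µM (DMSO stocks, 0.1% DMSO controls) for 72 h at 37 °C. WST-1 was added for 4 h and read at 492 nm. IC50 is for 50% growth inhibition.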

In assay [7] the test system is Jurkat. The experiment in a line: Antiproliferative activity against human Jurkat cells after 72 hrs by WST1 assay. The format is functional, cell-based. In outline:
as §2

In assay [8] the test system is Raji. The experiment in a line: Antiproliferative activity against human Raji cells after 72 hrs by WST1 assay. The format is functional, cell-based. In outline:
as §2

The test system of assay [9] is MCF7. In words: Antiproliferative activity against human MCF7 cells after 72 hrs by WST1 assay. The class given is functional, cell-based. To be noted: MCF7, 72 h. In outline:
as §2

Assay [10] relates to Caco-2. The experiment in a line: Antiproliferative activity against human Caco-2 cells after 72 hrs by WST1 assay. The class given is functional, cell-based. To be noted: Caco-2, 72 h. In outline: as §2

The structures appear in SMILES notation.

In the case of `Cn1c2ccccc2c2cc(CN(Cc3ccccn3)Cc3cc4c5ccccc5n(C)c4cc3O)c(O)cc21`, the Activity was 9% with CCRF-CEM [1]; 8.5% with Jurkat [2]; 70% in the assay with Raji [3]; 24.5% with MCF7 [4]; 10.5% in the assay with Caco-2 [5].
As for `CCn1c2ccccc2c2c3c(ccc21)CN(Cc1ccccc1)CO3`, the results for the Activity in the assay on CCRF-CEM [1], with MCF7 [4] and in the assay on Caco-2 [5] were 31.5%, 64% and 46%, respectively.
In the case of `CCn1c2ccccc2c2c3c(ccc21)CN(Cc1ccc(C)cc1)CO3`, the Activity with CCRF-CEM [1] is listed as 15%; in the assay on Jurkat [2], 49.5%; in the assay on Raji [3], 31.5%; in the assay with MCF7 [4], 85.5%; in the assay with Caco-2 [5], 93%.
What is called IC50 is the midpoint of a concentration-inhibition curve. Lower therefore signals higher potency. In the case of `CC(c1ccccc1)N1COc2cc3c(cc2C1)c1ccccc1n3C` (centres undefined), the Activity with CCRF-CEM [1] is given as 0.5%; in the assay with Jurkat [2], 1%; in the assay on Raji [3], 18.5%; in the assay on MCF7 [4] it was 0%; in the assay on Caco-2 [5] it was 2%. Further, the IC50 with CCRF-CEM [6] was determined as 25.2 µM; with Jurkat [7] it was 37.3 µM; in the assay with Raji [8], 57.9 µM; in the assay with MCF7 [9] it was 62.5 µM; with Caco-2 [10] it was 37.7 µM.
Take `C=CCn1c2ccccc2c2c3c(ccc21)CN(Cc1ccc(C)cc1)CO3`: the Activity in the assay with CCRF-CEM [1] came out at 9%; in the assay with Jurkat [2], 3.5%; in the assay with Raji [3], 9.5%; in the assay with MCF7 [4], 66%; in the assay on Caco-2 [5], 54.5%.
For the compound `C=CCN1COc2c(ccc3c2c2ccccc2n3CC)C1`, the Activity with CCRF-CEM [1] is 4%; in the assay on Jurkat [2], 6.5%; in the assay on Raji [3], 4.5%; with MCF7 [4] it was 10%; in the assay on Caco-2 [5] it was 34%. The half-maximal inhibitory concentration (IC50) in the assay with CCRF-CEM [6] was found to be 44 µM; in the assay on Jurkat [7], 75 µM; with Raji [8] it was 43.6 µM; in the assay on Caco-2 [10], 25.2 µM.
Take `CCn1c2ccccc2c2c3c(ccc21)CN(c1ccccc1)CO3`: the Activity is listed as 58.5% in the assay on CCRF-CEM [1]; 55% in the assay with Jurkat [2]; 84% in the assay on Raji [3]; 100% in the assay with MCF7 [4]; 100% in the assay with Caco-2 [5].
Regarding `C=CCn1c2ccccc2c2c3c(ccc21)CN(Cc1ccccc1)CO3`, the Activity in the assay with CCRF-CEM [1] came to 5.5%; in the assay on Jurkat [2], 67%; in the assay with Raji [3] it was 100%; in the assay with MCF7 [4], 55.5%; in the assay on Caco-2 [5] it was 56.5%.
Take `C=CCn1c2ccccc2c2c3c(ccc21)CN(Cc1ccccn1)CO3`: the Activity amounted to 14.5% in the assay on CCRF-CEM [1]; 12.5% in the assay on Jurkat [2]; 31.5% in the assay with Raji [3]; 47.5% in the assay with MCF7 [4]; 55.5% with Caco-2 [5].
Consider `Cn1c2ccccc2c2cc3c(cc21)OCN(Cc1nc2ccccc2s1)C3`, for which the Activity with CCRF-CEM [1] is recorded as 34%; with Jurkat [2] it was 17%; with Raji [3], 78%; with MCF7 [4], 79%; in the assay on Caco-2 [5], 51%.
For the compound `C=CCn1c2ccccc2c2c3c(ccc21)CN(c1ccccc1)CO3`, the Activity in the assay with CCRF-CEM [1] was 17%; in the assay on Jurkat [2], 13.5%; with Raji [3], 49.5%; in the assay with MCF7 [4], 83%; in the assay with Caco-2 [5], 54.5%.
In the same order, the values of `Cn1c2ccccc2c2c3c(ccc21)CN(Cc1ccccc1)CO3` are 10%, 87%, 80%, 87% and 100%.
Take `Cn1c2ccccc2c2c3c(ccc21)CN(c1ccccc1)CO3`: the Activity came out at 25% with CCRF-CEM [1]; 74.5% in the assay on Jurkat [2]; 77% in the assay with Raji [3]; 100% in the assay with MCF7 [4]; 100% in the assay on Caco-2 [5].
Regarding `C=CCn1c2ccccc2c2c(O)c(CN(Cc3ccccn3)Cc3ccc4c(c3O)c3ccccc3n4CC=C)ccc21`, the Activity in the assay on CCRF-CEM [1] is listed as 78.5%; with Jurkat [2], 92%; in the assay with Raji [3] it was 95.5%; in the assay on MCF7 [4], 94.5%; with Caco-2 [5], 94%.
In the same order, the values of `C=CCN1COc2c(ccc3c2c2ccccc2n3CC=C)C1` are 2%, 2.5%, 19.5%, 43% and 12%.
Turning to `C=CCN1COc2c(ccc3c2c2ccccc2n3C)C1`, the Activity in the assay with CCRF-CEM [1] turned out to be 4.5%; with Jurkat [2] it was 8.5%; with Raji [3] it was 9.5%; with MCF7 [4], 35%; in the assay on Caco-2 [5], 5%. The concentration for half-maximal inhibition (IC50) with CCRF-CEM [6] was determined as 35.7 µM; with Jurkat [7] it was 69 µM; with Raji [8], 43.6 µM; with Caco-2 [10] it was 32.1 µM.
With `Cc1ccc(CN2COc3ccc4c5ccccc5n(C)c4c3C2)cc1`, the Activity in the assay on CCRF-CEM [1] amounted to 1%; in the assay with Jurkat [2] it was 1.5%; in the assay on Raji [3] it was 12%; in the assay with MCF7 [4], 1.5%; in the assay with Caco-2 [5], 3%.
Regarding `CCn1c2ccccc2c2c(O)c(CN(Cc3ccccn3)Cc3ccc4c(c3O)c3ccccc3n4CC)ccc21`, the Activity in the assay on CCRF-CEM [1] is 53%; in the assay with Jurkat [2], 97.5%; in the assay on Raji [3], 100%; with MCF7 [4], 89%; with Caco-2 [5] it was 35.5%.
In the same order, the values of `Cn1c2ccccc2c2c(O)c(CN(Cc3ccccn3)Cc3ccc4c(c3O)c3ccccc3n4C)ccc21` are 87.5%, 72%, 100%, 98.5% and 54%.
For `CCn1c2ccccc2c2c3c(ccc21)CN(C(C)c1ccccc1)CO3` (centres undefined), the Activity in the assay on CCRF-CEM [1] is on record as 21%; in the assay on MCF7 [4], 86.5%; in the assay on Caco-2 [5] it was 59%.
Consider `CC(c1ccccc1)N1COc2c(ccc3c2c2ccccc2n3C)C1` (centres undefined), for which the Activity in the assay with CCRF-CEM [1] turned out to be 40%; in the assay with Jurkat [2], 80.5%; in the assay on Raji [3], 84%; in the assay on MCF7 [4], 100%; in the assay on Caco-2 [5], 100%.
As for `Cn1c2ccccc2c2cc3c(cc21)OCN(Cc1ccccc1)C3`, the Activity in the assay with CCRF-CEM [1] came to 0.5%; with Jurkat [2], 1%; in the assay on Raji [3], 11%; in the assay with MCF7 [4], 3%; in the assay with Caco-2 [5] it was 1.5%.
On to `Cc1ccc(CN2COc3c(ccc4c3c3ccccc3n4C)C2)cc1`, for which the Activity in the assay with CCRF-CEM [1] is given as 55.5%; with MCF7 [4] it was 42.5%.
Take `CC(C)=CCn1c2ccccc2c2c3c(ccc21)CN(Cc1ccc(C)cc1)CO3`: the Activity came to 11.5% in the assay with CCRF-CEM [1]; 13.5% in the assay with Jurkat [2]; 11% with Raji [3]; 41.5% with MCF7 [4]; 48.5% in the assay with Caco-2 [5].
The corresponding values for `CC(c1ccccc1)N1COc2ccc3c4ccccc4n(C)c3c2C1` (centres undefined) are 0.5%, 0.5%, 19.5%, 0% and 5%.
Take `Cn1c2ccccc2c2ccc3c(c21)CN(Cc1ccccn1)CO3`: the Activity was found to be 1% with CCRF-CEM [1]; 2% with Jurkat [2]; 23% with Raji [3]; 1.5% in the assay on MCF7 [4]; 7% in the assay with Caco-2 [5]. For the same compound, the IC50 amounted to 74.3 µM in the assay with CCRF-CEM [6], 75 µM in the assay on Jurkat [7] and 68.8 µM in the assay on Caco-2 [10].
As for `C=CCN1COc2ccc3c4ccccc4n(C)c3c2C1`, the Activity in the assay on CCRF-CEM [1] was 1.5%; with Jurkat [2], 2%; with Raji [3], 60.5%; in the assay on MCF7 [4], 62%; in the assay on Caco-2 [5], 5%.
As for `CC(C)=CCn1c2ccccc2c2c(O)c(CN(Cc3ccccn3)Cc3ccc4c(c3O)c3ccccc3n4CC=C(C)C)ccc21`, the Activity with CCRF-CEM [1], with Jurkat [2], in the assay on Raji [3], in the assay with MCF7 [4] and in the assay with Caco-2 [5] was 100% throughout.
Turning to `CCn1c2ccccc2c2c3c(ccc21)CN(Cc1ccccn1)CO3`, the Activity is 23% in the assay on CCRF-CEM [1]; 82% with Jurkat [2]; 100% in the assay on Raji [3]; 52% in the assay on MCF7 [4]; 16% with Caco-2 [5].
In the same order, the values of `CC(C)=CCn1c2ccccc2c2c3c(ccc21)CN(c1ccccc1)CO3` are 10.5%, 7.5%, 17%, 49% and 60%.
